Laboratory results from ChEMBL document CHEMBL2046312, “Synthesis and biological activity of potent HIV-1 protease inhibitors based on Phe-Pro dihydroxyethylene isosteres” (J Med Chem, 2012).

Tests used:
Protease [1] = target: T1, Protease (Human immunodeficiency virus 1, UniProt Q9YQ12); assay: Inhibition of HIV1 3B protease activity in human H9 cells using Abz-Thr-Ile-Nle-Phe(p-NO2)-Gln-Arg-NH2 as substrate after 40 mins by spectrophotometric analysis; type: cell-based
Protease [2] = target: T1, Protease; assay: Inhibition of Human immunodeficiency virus 1 protease using Abz-Thr-Ile-Nle-Phe(p-NO2)-Gln-Arg-NH2 as substrate by fluorescence analysis
Method in brief: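 Recombinant wild-type HIV-1 PR with fluorogenic substrate Abz-NF*-6, run at pH 5.5. […] 1.2 nM PR needed to detect activity. Active enzyme concentration set by titration with ritonavir and nelfinavir. The IC50 measurability limit is one-half of the active enzyme concentration.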

[3] = test system: Human immunodeficiency virus 1; assay: Antiviral activity against Human immunodeficiency virus 1 3B infected in human MT2 cells assessed as survival of virus infected cells at 10 nM after 72 to 96 hrs by MTT assay; type: functional
Method in brief: (§1)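 HIV-1 IIIB from supernatants of chronically infected H9/HTLV IIIB cells; stock characterized by p24, RT activity and infectivity (2 × 10⁶ infectious virions/mL). MT-2 cells in RPMI 1640 + 10% FCS, infected at MOI 0,1 and incubated with inhibitor for 72−96 h. Microtiter infection assay, MTT uptake read at 540 nm, expressed as % survival of virus-infected cells.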

[4] = test system: Human immunodeficiency virus 1; assay: Antiviral activity against Human immunodeficiency virus 1 3B infected in human MT2 cells assessed as inhibition of reverse transcriptase activity at 10 nM after 72 to 96 hrs by MTT assay relative to untreated control; type: functional; set-up: scale not given: the % may be the effect or the level left
[5] = test system: Human immunodeficiency virus 1; assay: Antiviral activity against Human immunodeficiency virus 1 3B infected in human MT2 cells assessed as survival of virus infected cells at 5 nM after 72 to 96 hrs by MTT assay; type: functional; method in brief: as §1
[6] = Ratio of CC50 for human MT2 cells after 96 hrs to CC50 for human MT2 cells after 72 hrs; type: cell-based
MT2 [7] = assay: Ratio of MNC for human MT2 cells after 96 hrs to MNC for human MT2 cells after 72 hrs; type: ADME, cell-based
[8] = (§2) Cytotoxicity against human MT2 cells after 72 hrs by MTT assay; type: cell-based; conditions: MT2 cells
Method in brief: (§3)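 MT-2 cells grown in RPMI 1640 with 10% fetal calf serum and exposed to inhibitor for 72 or 96 h. MTT uptake read-out. CC50 is derived from % cell survival. MNC is the highest concentration that alters neither monolayer morphology nor survival rate. Six to eight parallels per experiment, each experiment run in triplicate.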

MT2 [9] = assay: as §2; type: cell-based; conditions: mt2, 72 h; method in brief: as §3
[10] = (§4) Cytotoxicity against human MT2 cells assessed as maximum non-toxic concentration after 72 hrs by MTT assay; type: cell-based; conditions: MT2 cells, read-out: MNCC; method in brief: as §3
MT2 [11] = assay: as §4; type: cell-based; conditions: mt2, 72 h; method in brief: as §3
[12] = test system: Human immunodeficiency virus 1; assay: Antiviral activity against Human immunodeficiency virus 1 3B infected in human MT2 cells assessed as inhibition of reverse transcriptase activity at 5 nM after 72 to 96 hrs by MTT assay relative to untreated control; type: functional; set-up: scale not given: the % may be the effect or the level left
[13] = (§5) Cytotoxicity against human MT2 cells assessed as maximum non-toxic concentration after 96 hrs by MTT assay; type: cell-based; conditions: MT2 cells, read-out: MNCC; method in brief: as §3
MT2 [14] = assay: as §5; type: cell-based; conditions: mt2, 96 h; method in brief: as §3
[15] = (§6) Cytotoxicity against human MT2 cells after 96 hrs by MTT assay; type: cell-based; conditions: MT2 cells; method in brief: as §3
MT2 [16] = assay: as §6; type: cell-based; conditions: mt2, 96 h; method in brief: as §3
[17] = test system: Human immunodeficiency virus 1; assay: Antiviral activity against Human immunodeficiency virus 1 3B infected in human MT2 cells assessed as inhibition of reverse transcriptase activity at 0.0000001 nM after 72 to 96 hrs by MTT assay relative to untreated control; type: functional; set-up: scale not given: the % may be the effect or the level left
[18] = test system: Human immunodeficiency virus 1; assay: Antiviral activity against Human immunodeficiency virus 1 3B infected in human MT2 cells assessed as survival of virus infected cells at 0.001 nM after 72 to 96 hrs by MTT assay; type: functional; method in brief: as §1
[19] = test system: Human immunodeficiency virus 1; assay: Antiviral activity against Human immunodeficiency virus 1 3B infected in human MT2 cells assessed as survival of virus infected cells at 0.00001 nM after 72 to 96 hrs by MTT assay; type: functional; method in brief: as §1
[20] = test system: Human immunodeficiency virus 1; assay: Antiviral activity against Human immunodeficiency virus 1 3B infected in human MT2 cells assessed as inhibition of reverse transcriptase activity at 0.0001 nM after 72 to 96 hrs by MTT assay relative to untreated control; type: functional; set-up: scale not given: the % may be the effect or the level left
[21] = test system: Human immunodeficiency virus 1; assay: Antiviral activity against Human immunodeficiency virus 1 3B infected in human MT2 cells assessed as survival of virus infected cells at 0.1 nM after 72 to 96 hrs by MTT assay; type: functional; method in brief: as §1
[22] = test system: Human immunodeficiency virus 1; assay: Antiviral activity against Human immunodeficiency virus 1 3B infected in human MT2 cells assessed as inhibition of reverse transcriptase activity at 0.00001 nM after 72 to 96 hrs by MTT assay relative to untreated control; type: functional; set-up: scale not given: the % may be the effect or the level left
[23] = test system: Human immunodeficiency virus 1; assay: Antiviral activity against Human immunodeficiency virus 1 3B infected in human MT2 cells assessed as inhibition of reverse transcriptase activity at 0.001 nM after 72 to 96 hrs by MTT assay relative to untreated control; type: functional; set-up: scale not given: the % may be the effect or the level left
[24] = test system: Human immunodeficiency virus 1; assay: Antiviral activity against Human immunodeficiency virus 1 3B infected in human MT2 cells assessed as inhibition of reverse transcriptase activity at 0.1 nM after 72 to 96 hrs by MTT assay relative to untreated control; type: functional; set-up: scale not given: the % may be the effect or the level left
[25] = test system: Human immunodeficiency virus 1; assay: Antiviral activity against Human immunodeficiency virus 1 3B infected in human MT2 cells assessed as survival of virus infected cells at 0.000001 nM after 72 to 96 hrs by MTT assay; type: functional; method in brief: as §1
[26] = test system: Human immunodeficiency virus 1; assay: Antiviral activity against Human immunodeficiency virus 1 3B infected in human MT2 cells assessed as inhibition of reverse transcriptase activity at 0.000001 nM after 72 to 96 hrs by MTT assay relative to untreated control; type: functional; set-up: scale not given: the % may be the effect or the level left
[27] = test system: Human immunodeficiency virus 1; assay: Antiviral activity against Human immunodeficiency virus 1 3B infected in human MT2 cells assessed as survival of virus infected cells at 0.0001 nM after 72 to 96 hrs by MTT assay; type: functional; method in brief: as §1
[28] = test system: Human immunodeficiency virus 1; assay: Antiviral activity against Human immunodeficiency virus 1 3B infected in human MT2 cells assessed as survival of virus infected cells at 0.0000001 nM after 72 to 96 hrs by MTT assay; type: functional; method in brief: as §1

T1 sequence (Q9YQ12 whole entry): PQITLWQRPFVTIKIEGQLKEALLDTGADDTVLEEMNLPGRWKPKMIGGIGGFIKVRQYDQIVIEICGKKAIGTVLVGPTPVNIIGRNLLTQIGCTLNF

For `CC(=O)N[C@@H](Cc1c[nH]c2ccccc12)C(=O)N[C@H](C(=O)N[C@@H](Cc1ccccc1)[C@H](O)[C@@H](O)[C@@H]1CCCN1C(=O)[C@@H](NC(=O)[C@H](Cc1c[nH]c2ccccc12)NC(C)=O)C(C)C)C(C)C`, the IC50 (Protease [1]) was 5 nM, the IC50 (Protease [2]) was under 0.0006 µM and the survival at 0.01 µM [3] was over 90%. It also gave an Activity [4] of 24%, a survival at 0.005 µM [5] of over 90% and a selectivity ratio [6] of 5000. The Ratio (MT2 [7]) was 33, the CC50 at 72 h [8] was 2500 µM and the Activity (MT2 [9]) was “Dose-dependent effect”. For the same compound, the MNTC at 72 h [10] was 10 nM, the Activity (MT2 [11]) was “Dose-dependent effect” and the Activity [12] was 50%. The MNTC at 96 h [13] was 0.3 nM, the Activity (MT2 [14]) was “Dose-dependent effect” and the CC50 at 96 h [15] was 0.5 µM. The Activity (MT2 [16]) was “Dose-dependent effect”.

`Cc1cccc(C)c1OCC(=O)N[C@@H](Cc1ccccc1)[C@@H](O)[C@H](O)[C@H]1CCCN1C(=O)COc1c(C)cccc1C` gave an IC50 (Protease [2]) of 3.3 µM.

Work on `CC[C@H](C)[C@H](NC(=O)[C@@H](NC(C)=O)C(C)C)C(=O)N1CCC[C@H]1[C@H](O)[C@@H](O)[C@H](Cc1ccccc1)NC(=O)[C@H](CC(N)=O)NC(=O)[C@H](CC(C)C)NC(=O)[C@H](CO)NC(C)=O` yielded an IC50 (Protease [2]) of 0.0006 µM.

For `CC(=O)N[C@@H](Cc1c[nH]c2ccccc12)C(=O)N[C@H](C(=O)N[C@@H](Cc1ccccc1)[C@H](O)[C@@H](O)[C@@H]1CCCCN1C(=O)[C@@H](NC(=O)[C@H](Cc1c[nH]c2ccccc12)NC(C)=O)C(C)C)C(C)C`, the IC50 (Protease [2]) was 0.0018 µM.

In the case of `CC(=O)N[C@@H](Cc1c[nH]c2ccccc12)C(=O)N[C@H](C(=O)N1CCC[C@H]1[C@H](O)[C@@H](O)[C@H](Cc1ccccc1)NC(=O)COc1c(C)cccc1C)C(C)C`, the IC50 (Protease [2]) is reported as 0.075 µM.

For `O=C(COc1ccccc1)N[C@@H](Cc1ccccc1)[C@H](O)[C@@H](O)[C@@H]1CCCN1C(=O)COc1ccccc1`, the IC50 (Protease [2]) was 0.614 µM.

With `CC[C@H](NC(=O)COc1ccccc1C)[C@H](O)[C@@H](O)[C@@H]1CCCN1C(=O)COc1ccccc1C` the IC50 (Protease [2]) was 0.655 µM.

`Cc1cccc(C)c1OCC(=O)N[C@@H](Cc1ccccc1)[C@H](O)[C@@H](O)[C@@H]1CCCN1C(=O)COc1ccccc1` showed an IC50 (Protease [2]) of 0.085 µM.

Work on `Cc1cccc(C)c1OCC(=O)N[C@@H](Cc1ccccc1)[C@H](O)[C@@H](O)[C@@H]1CCCN1C(=O)COc1c(C)cccc1C` yielded an Activity [17] of 26%, a survival at 1 pM [18] of 80% and an IC50 (Protease [1]) of 0.0015 nM. For the same compound, the IC50 (Protease [2]) was 0.0096 µM, the survival at 10 fM [19] was 90% and the Activity [20] was 26%. The survival at 0.0001 µM [21] was 78%, the Activity [22] was 29% and the Activity [23] was 25%. The CC50 at 72 h [8] was 300 µM, the Activity (MT2 [9]) was “Dose-dependent effect” and the MNTC at 72 h [10] was 0.1 nM. The Activity (MT2 [11]) was “Dose-dependent effect”, the Activity [24] was 24% and the survival at 1 fM [25] was over 90%. The Activity [26] was 28%, the MNTC at 96 h [13] was 0.1 nM and the Activity (MT2 [14]) was “Dose-dependent effect”. For the same compound, the survival at 100 fM [27] was 87%, the survival at 1e-10 µM [28] was over 90% and the CC50 at 96 h [15] was 1000 µM. For the same compound, the Activity (MT2 [16]) was “Dose-dependent effect”.

For `Cc1cccc(C)c1OCC(=O)N[C@@H](Cc1ccccc1)[C@H](O)[C@@H](O)[C@@H]1CCCCN1C(=O)COc1c(C)cccc1C`, the IC50 (Protease [2]) was 0.175 µM.

With `CC(=O)c1ccc(OCC(=O)N[C@@H](Cc2ccccc2)[C@H](O)[C@@H](O)[C@@H]2CCCN2C(=O)COc2ccc(C(C)=O)cc2)cc1` the IC50 (Protease [2]) was 116 µM.

Work on `Cc1cccc(C)c1OCC(=O)N1CCC[C@H]1[C@H](O)[C@@H](O)[C@@H]1CCCN1C(=O)COc1c(C)cccc1C` yielded an IC50 (Protease [2]) of 290 µM.

Work on `CC(=O)N[C@@H](Cc1c[nH]c2ccccc12)C(=O)N[C@H](C(=O)N[C@@H](Cc1ccccc1)[C@H](O)[C@@H](O)[C@H](Cc1ccccc1)NC(=O)[C@@H](NC(=O)[C@H](Cc1c[nH]c2ccccc12)NC(C)=O)C(C)C)C(C)C` yielded an IC50 (Protease [2]) of 0.006 µM.

For `Cc1cccc(C)c1OCC(=O)N[C@@H](Cc1ccccc1)[C@H](O)[C@@H](O)[C@H](Cc1ccccc1)NC(=O)COc1c(C)cccc1C`, the IC50 (Protease [2]) was 0.028 µM.
